Measured values from ChEMBL document CHEMBL4028818, “Tricyclic 4,4-dimethyl-3,4-dihydrochromeno[3,4-d]imidazole derivatives as microsomal prostaglandin E2 synthase-1 (mPGES-1) inhibitors: SAR and in vivo efficacy in hyperalgesia pain model” (Bioorg Med Chem Lett, 2017).

Assays:
Format in all cases: cell-based
[1] = molecular target: T1, Prostaglandin E synthase (Homo sapiens) (UniProt O14684); assay: Inhibition of recombinant human mPGES-1 expressed in CHO cells assessed as reduction in PGE2 formation at 1 uM using PGH2 a substrate preincubated for 10 mins followed by substrate addition measured after 1 min relative to control
T1 sequence (whole entry): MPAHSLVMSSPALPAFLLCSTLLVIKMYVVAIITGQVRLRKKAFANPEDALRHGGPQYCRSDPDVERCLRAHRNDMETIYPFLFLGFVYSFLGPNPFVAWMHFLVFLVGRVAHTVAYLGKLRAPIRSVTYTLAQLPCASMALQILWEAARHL
Outline: (§1)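 mPGES-1 enzyme inhibition. % inhibition values are means of two experiments in duplicate. IC50 values were derived from graphs of at least two experiments in duplicate.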

[2] = molecular target: T1, Prostaglandin E synthase (Homo sapiens); assay: Inhibition of recombinant human mPGES-1 expressed in CHO cells assessed as reduction in PGE2 formation at 10 uM using PGH2 a substrate preincubated for 10 mins followed by substrate addition measured after 1 min relative to control; outline: as §1
[3] = molecular target: T2, Prostaglandin E synthase (Homo sapiens, UniProt O14684); assay: Inhibition of recombinant human mPGES-1 expressed in CHO cells assessed as reduction in PGE2 formation using PGH2 a substrate preincubated for 10 mins followed by substrate addition measured after 1 min; outline: as §1
T2 sequence (O14684 whole entry): T1 sequence (whole entry)

[4] = molecular target: T2, Prostaglandin E synthase; assay: Inhibition of mPGES-1 in human A549 cells assessed as decrease in IL1beta induced PGE2 release preincubated for 30 mins followed by IL-1beta addition after 16 to 20 hrs by HTRF method

| Structure (SMILES) | inhibition [1] [%] | inhibition [2] [%] | IC50 [3] [nM] | IC50 [4] [nM] |
| --- | --- | --- | --- | --- |
| CC1(C)Oc2cc(-c3nc4ccccc4[nH]3)ccc2-c2nc(-c3c(F)cccc3Cl)[nH]c21 | 12.2 | 75.5 | – | – |
| CC1(C)Oc2cc(C#Cc3cccc(Cl)c3Cl)ccc2-c2nc(-c3c(F)cccc3Cl)[nH]c21 | – | – | 35.5 | – |
| CC1(C)Oc2nc(C#Cc3cc(C(F)(F)F)ccc3Cl)ccc2-c2nc(-c3c(F)cccc3Cl)[nH]c21 | 65 | 63 | – | – |
| CC1(C)Oc2cc(C#Cc3ccccc3C(F)(F)F)ccc2-c2nc(-c3c(F)cncc3Cl)[nH]c21 | – | – | 170 | – |
| CC1(C)Oc2cc(C(=O)NC3CCCCC3)ccc2-c2nc(-c3c(F)cccc3Cl)[nH]c21 | 56 | 68 | – | – |
| CC1(C)Oc2cc(I)ccc2-c2[nH]c(-c3c(F)cccc3Cl)nc21 | 44.3 | 84.2 | – | – |
| CC1(C)Oc2cc(C#Cc3ccccc3C(F)(F)F)ccc2-c2nc(-c3c(Cl)cncc3Cl)[nH]c21 | – | – | 81.3 | – |
| CC1(C)Oc2cc(C(=O)Nc3ccc(Cl)c(F)c3)ccc2-c2[nH]c(-c3c(F)cccc3Cl)nc21 | 83.5 | 84.5 | 187 | – |
| CC1(C)Oc2cc(C(=O)Nc3cccc(C(F)(F)F)c3)ccc2-c2[nH]c(-c3c(F)cccc3Cl)nc21 | 70.4 | 83.6 | – | – |
| CC1(C)Oc2cc(C#Cc3ccccc3)ccc2-c2[nH]c(-c3c(C#N)cccc3C#N)nc21 | – | – | 24.8 | 984 |
| CC1(C)Oc2cc(C#Cc3ccc(Cl)cc3C(F)(F)F)ccc2-c2nc(-c3c(F)cccc3Cl)[nH]c21 | – | – | 7.76 | 2830 |
| CC1(C)Oc2cc(C#Cc3c(Cl)cccc3Cl)ccc2-c2nc(-c3c(F)cccc3Cl)[nH]c21 | – | – | 11.2 | – |
| Cc1cnc(C#Cc2ccc3c(c2)OC(C)(C)c2[nH]c(-c4c(F)cccc4Cl)nc2-3)s1 | – | – | 465 | – |
| CC1(C)Oc2cc(C#Cc3cc(F)ccc3C(F)(F)F)ccc2-c2nc(-c3c(Cl)cncc3Cl)[nH]c21 | – | – | 31.5 | – |
| CC1(C)Oc2cc(C#Cc3cc(C(F)(F)F)ccc3F)ccc2-c2nc(-c3c(F)cccc3Cl)[nH]c21 | – | – | 25 | 461 |
| CC1(C)Oc2cc(C#Cc3ccccc3C(F)(F)F)ccc2-c2[nH]c(-c3c(F)cccc3Cl)nc21 | – | – | 15.6 | 693 |
| CC1(C)Oc2cc(C#Cc3ccc(C(F)(F)F)cc3Cl)ccc2-c2nc(-c3c(F)cncc3Cl)[nH]c21 | – | – | 73.9 | – |
| CC1(C)Oc2cc(-c3nc(C4CC4)no3)ccc2-c2[nH]c(-c3c(F)cccc3Cl)nc21 | 89 | 98.6 | – | – |
| CC1(C)Oc2cc(C#Cc3c(F)cccc3C(F)(F)F)ccc2-c2[nH]c(-c3c(F)cccc3Cl)nc21 | – | – | 12.3 | 691 |
| CC1(C)Oc2cc(C#Cc3ccc(C(F)(F)F)cc3)ccc2-c2[nH]c(-c3c(F)cccc3Cl)nc21 | – | – | 61.8 | – |

Now from value to compound:

| inhibition [1] [%] | inhibition [2] [%] | IC50 [3] [nM] | IC50 [4] [nM] | Structure (SMILES) |
| --- | --- | --- | --- | --- |
| 75 | 76 | – | – | CC1(C)Oc2nc(C#Cc3c(F)cccc3C(F)(F)F)ccc2-c2nc(-c3c(F)cccc3Cl)[nH]c21 |
| – | – | 64.7 | – | CC1(C)Oc2cc(C#Cc3ccccc3Cl)ccc2-c2nc(-c3c(F)cccc3Cl)[nH]c21 |
| – | – | 29.6 | 1250 | CC1(C)Oc2cc(C#Cc3ccc(F)c(C(F)(F)F)c3)ccc2-c2nc(-c3c(F)cccc3Cl)[nH]c21 |
| – | – | 21 | 706 | CC1(C)Oc2cc(C#Cc3cc(F)ccc3C(F)(F)F)ccc2-c2[nH]c(-c3c(F)cccc3Cl)nc21 |
| – | – | 28.2 | – | CC1(C)Oc2cc(C#Cc3ccc(C(F)(F)F)cc3Cl)ccc2-c2nc(-c3c(F)cccc3Cl)[nH]c21 |
| 68.6 | 92 | 710 | – | CC1(C)Oc2cc(Br)ccc2-c2[nH]c(-c3c(Br)cccc3Br)nc21 |
| 40.8 | 94.1 | – | – | CC1(C)Oc2cc(Br)ccc2-c2[nH]c(-c3c(F)cccc3Cl)nc21 |
| – | – | 39.2 | – | CC1(C)Oc2cc(C#Cc3cccc(Cl)c3)ccc2-c2nc(-c3c(F)cccc3Cl)[nH]c21 |
| – | – | 9.3 | 1420 | CC1(C)Oc2cc(C#Cc3cc(Cl)ccc3Cl)ccc2-c2[nH]c(-c3c(F)cccc3Cl)nc21 |
| 52.8 | 67.2 | – | – | Cc1csc(NC(=O)c2ccc3c(c2)OC(C)(C)c2nc(-c4c(F)cccc4Cl)[nH]c2-3)n1 |
| – | – | 33.1 | – | CC1(C)Oc2cc(C#Cc3cc(C(F)(F)F)ccc3Cl)ccc2-c2nc(-c3c(Cl)cncc3Cl)[nH]c21 |
| 81.4 | 83.3 | 191 | – | CC1(C)Oc2cc(-c3ccc(C(F)(F)F)cc3)ccc2-c2[nH]c(-c3c(F)cccc3Cl)nc21 |
| – | – | 641 | – | CC1(C)Oc2cc(C#Cc3ccncc3F)ccc2-c2nc(-c3c(F)cccc3Cl)[nH]c21 |
| – | – | 407 | – | CC1(C)Oc2nc(C#Cc3ccccc3C(F)(F)F)ccc2-c2nc(-c3c(F)cccc3Cl)[nH]c21 |
| – | – | 320 | – | CC1(C)Oc2cc(C#Cc3ccc(C(F)(F)F)cn3)ccc2-c2nc(-c3c(F)cccc3Cl)[nH]c21 |
| – | – | 83 | – | CC1(C)Oc2cc(C#Cc3ccccc3)ccc2-c2nc(-c3c(F)cccc3Cl)[nH]c21 |
| – | – | 29.3 | – | CC1(C)Oc2cc(C#Cc3cccc(C(F)(F)F)c3)ccc2-c2nc(-c3c(F)cccc3Cl)[nH]c21 |
| – | – | 797 | – | CC1(C)Oc2cc(C#Cc3cncnc3)ccc2-c2nc(-c3c(F)cccc3Cl)[nH]c21 |
| 70.1 | 86.9 | – | – | CC1(C)Oc2cc(-c3ccc(OC(F)(F)F)cc3)ccc2-c2[nH]c(-c3c(F)cccc3Cl)nc21 |
| 86.7 | 92.9 | 252 | – | CC1(C)Oc2cc(C(=O)Nc3ccc(C(F)(F)F)cc3)ccc2-c2[nH]c(-c3c(F)cccc3Cl)nc21 |
| – | – | 3.89 | 1200 | CC1(C)Oc2cc(C#Cc3cc(C(F)(F)F)ccc3Cl)ccc2-c2nc(-c3c(C#N)cccc3C#N)[nH]c21 |
| – | – | 11.8 | 267 | CC1(C)Oc2cc(C#Cc3ccccc3OC(F)(F)F)ccc2-c2[nH]c(-c3c(C#N)cccc3C#N)nc21 |
| 74 | 89 | 325 | – | CC1(C)Oc2cc(Cl)ccc2-c2[nH]c(-c3c(Br)cccc3Br)nc21 |
| – | – | 12.7 | 836 | CC1(C)Oc2cc(C#Cc3c(F)cccc3C(F)(F)F)ccc2-c2nc(-c3c(C#N)cccc3C#N)[nH]c21 |
| 76 | 94.8 | – | – | CC1(C)Oc2cc(-c3ccc(Cl)cc3)ccc2-c2[nH]c(-c3c(F)cccc3Cl)nc21 |
| – | – | 38.2 | – | CC1(C)Oc2cc(C#Cc3ccc(Cl)cc3)ccc2-c2nc(-c3c(F)cccc3Cl)[nH]c21 |
| – | – | 19.9 | 578 | CC1(C)Oc2cc(C#Cc3ccccc3OC(F)(F)F)ccc2-c2[nH]c(-c3c(F)cccc3Cl)nc21 |
| – | – | 12.7 | 2320 | CC1(C)Oc2cc(C#Cc3cc(Cl)ccc3Cl)ccc2-c2nc(-c3c(C#N)cccc3C#N)[nH]c21 |
